Assay results taken from ChEMBL document CHEMBL1150214, “Isolation, synthesis, and structure-activity relationships of bioactive benzoquinones from Miconia lepidota from the Suriname rainforest” (J Nat Prod, 2001).
≈ marks a conversion by molar mass, not a printed value.

Tests used:
[1] = test system: Saccharomyces cerevisiae; assay: Antifungal activity against Saccharomyces cerevisiae 1138 assessed as concentration required to generate kill-zone of 12 mm in diameter after 48 hrs; type: functional
Method in brief: (§1)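 Mutant S. cerevisiae strains on an agar-based gel, incubated 48 h with samples. Inhibition zones measured; IC12 (µg/mL) is the concentration producing a 12 mm diameter kill zone. Values with standard deviations come from three separate experiments.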

[2] = test system: Saccharomyces cerevisiae; assay: Antifungal activity against Saccharomyces cerevisiae 1140 assessed as concentration required to generate kill-zone of 12 mm in diameter after 48 hrs; type: functional; method in brief: as §1
[3] = test system: Saccharomyces cerevisiae; assay: Antifungal activity against Saccharomyces cerevisiae 7 assessed as concentration required to generate kill-zone of 12 mm in diameter; type: functional
Method in brief: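 Mutant S. cerevisiae Sc-7 on an agar-based gel, incubated […] with samples. Kill-zone diameters measured; IC12 (µg/mL) is the concentration giving a 12 mm zone. Standard deviations come from three separate experiments.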

[4] = test system: A2780; assay: Cytotoxicity against human A2780 cells; type: functional, cell-based
[5] = test system: Saccharomyces cerevisiae; assay: Antifungal activity against Saccharomyces cerevisiae 1353 assessed as concentration required to generate kill-zone of 12 mm in diameter after 48 hrs
[6] = test system: M109; assay: Cytotoxicity against mouse M109 cells; type: functional, cell-based
Method in brief: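 In vitro antitumor cytotoxicity in murine Madison Lung Carcinoma (M109) cells, run at Bristol-Myers Squibb; value given as IC50 in µg/mL.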

Row | Compound | Activity [1] [µg/mL] | Activity [2] [µg/mL] | Activity [3] [µg/mL] | IC50 [4] [µg/mL] | Activity [5] [µg/mL] | IC50 [6] [µg/mL]
1 | NYSTATIN | 14 | 13 |  |  |  | 
2 | CCCCC1=CC(=O)C=C(OC)C1=O | 220 | 150 | 80 | 3.2 (≈ 16.5 µM) | 210 | 
3 | CCCCCCCCCCCCCCCCCCCC1=CC(=O)C=C(OC)C1=O | >2000 | >2000 | >2000 |  | >2000 | 
4 | CCCCC(O)C1=CC(=O)C=C(OC)C1=O (centres undefined) | 536 | 430 | 438 |  | 577 | 
5 | COC1=CC(=O)C=C(Cc2ccccc2)C1=O | 460 | 420 | 180 |  | 590 | 
6 | CCCCCCCC1=CC(=O)C=C(OC)C1=O | 120 | 130 | 16 | 7.9 (≈ 33.4 µM) | 220 | 10 (≈ 42.3 µM)
7 | COC1=CC(=O)C=C(C)C1=O | 580 | 630 | 530 |  | 830 | 
8 | CCCCCC1=CC(=O)C=C(OC)C1=O [Primin] | 240 | 170 | 48 | 2.9 (≈ 13.9 µM) | 285 | 10 (≈ 48 µM)
9 | CCC1=CC(=O)C=C(OC)C1=O | 200 | 140 | 220 |  | 233 | 
10 | CCCCCCCCCCC1=CC(=O)C=C(OC)C1=O | 380 | 380 | 3 |  | 380 | 10 (≈ 35.9 µM)
